Measured values gathered from unrelated publications.
Each line is one published result; the experiments were not run side by side.
Target: Wee1-like protein kinase (WEE1, Homo sapiens, UniProt P30291)

CN(C)c1nccc(-c2cnc3ncccn23)n1 — remaining binding (binding; 1 µM): 100%
Cn1nc(C(=O)NCc2ccc(C(=O)O)cc2)cc1-c1ccc2[nH]ccc2c1 — remaining binding (cell-free assay; competition with immobilised ligand; 0.1 µM): 100%
COc1cnc(Nc2cccc(S(N)(=O)=O)c2)nc1N1CCN(c2ccccc2)CC1 — remaining binding (binding; competition with immobilised ligand; 1 µM): 100%
C[C@H]1CCN(c2nccc(-c3cnn4ncccc34)n2)C1 — remaining binding (binding; 1 µM): 100%
O=C(NCC1CCOCC1)c1n[nH]cc1NC(=O)c1c(F)cccc1F — remaining binding (binding; competition with immobilised ligand; 1 µM): 97%
FC(F)(F)c1ccc2c(c1)nc(-c1cccnc1)n2C1CC1 — remaining binding (cell-free assay; competition with immobilised ligand; 1 µM): 93%
Cc1cnc(Nc2ccc(C(=O)N3CCC(N4CCCC4)CC3)cc2)nc1-c1cc2ccccc2s1 — remaining binding (binding; competition with immobilised ligand; 1 µM): 4.2%
O=C(O)[C@@H]1[C@@H](Cn2nnc3ccccc3c2=O)CC[C@H]1C(=O)c1ccc(OCCC2CCOCC2)cc1 — remaining binding (cell-free assay; competition with immobilised ligand; 1 µM): 93%
Nc1ncc2c(n1)-c1c([nH]c3ccc(C#CC4CC4)cc13)CCCC2 — remaining binding (binding; competition with immobilised ligand; 1 µM): 87%
c1cnn2ncc(-c3ccnc(N4CCC45COC5)n3)c2c1 — remaining binding (binding; 1 µM): 92%
CCCOc1ccc([C@@H]2[C@@H](C(=O)O)[C@H](c3ccc4c(c3)OCO4)CN2CC(=O)Nc2c(CC)cccc2CC)cc1 — remaining binding (cell-free assay; competition with immobilised ligand; 1 µM): 95%
C=CC(=O)N1CCC(C(=O)NCC(=O)N2CCN(c3nc(-c4cnc(N)nc4C(F)F)nc(N4CCOCC4)n3)CC2)CC1 — remaining binding (binding; competition with immobilised ligand; 1 µM): 89%
CN1CCN(c2cnc3c(C4CCN(C(=O)c5ccc(OC(F)(F)F)cc5N)CC4)ncnc3c2)CC1 — remaining binding (cell-free assay; competition with immobilised ligand; 1 µM): 96%
C[C@@H](c1ccc(-n2cnc3c(N)ncnc32)cc1)N1CCc2nn(C)c(Cc3ccccc3)c2C1=O — remaining binding (binding; competition with immobilised ligand; 0.1 µM): 85%
CN(C)c1ncc(F)c(-c2cnn3ncccc23)n1 — remaining binding (binding; 1 µM): 100%
O=C(c1ccc(Nc2nccc(-c3cc4ccccc4s3)n2)cc1)N1CCC(N2CCCC2)CC1 — remaining binding (binding; competition with immobilised ligand; 1 µM): 83%
N[C@@H]1CCN(c2nccc(-c3cnn4ncccc34)n2)C1 — remaining binding (binding; 1 µM): 100%
COc1ncc2cc3ccccc3nc2c1C#N — remaining binding (cell-free assay; competition with immobilised ligand; 5 µM): 98%
Cc1cnn2ncc(-c3ccnc(N(C)C)n3)c2c1 — remaining binding (binding; 1 µM): 100%
O=C(c1ccc(Nc2ncc(Cl)c(-c3cc4ccccc4s3)n2)cc1)N1CCC(N2CCCC2)CC1 — remaining binding (binding; competition with immobilised ligand; 1 µM): 11%
COc1ccnn2ncc(-c3ccnc(N(C)C)n3)c12 — remaining binding (binding; 1 µM): 100%
CCC(=O)N[C@H]1CC[C@@H](C(=O)N(C)c2ccc(-c3nc4ccccc4o3)cc2)C1 — remaining binding (cell-free assay; competition with immobilised ligand; 1 µM): 100%
